Laboratory results published in the EternaBench riboswitch data.

System: MS2 coat protein
Test: apparent Kd, MS2 coat protein; higher = weaker binding; RNA-MaP array; FMN 200 µM where present
How it was run: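 Designs on Illumina sequencing-chip clusters, transcribed by stalled E. coli RNA polymerase, were exposed to SNAP-549-labelled MS2 coat protein in doubling steps from 0.7 or 1.5 nM up to 3 µM, without and then with constant ligand. The buffer held 100 mM Tris-HCl pH 7.5, 80 mM KCl, 4 mM MgCl2, BSA, DTT, yeast tRNA and Tween-20. Apparent Kd values are medians of filtered per-cluster binding-curve fits to green signal normalised to red-channel RNA signal and control-cluster median Fmax.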

[1] = designed as: OFF switch for flavin mononucleotide, no ligand
[2] = ligand present: flavin mononucleotide, designed as: OFF switch for flavin mononucleotide
[3] = designed as: ON switch for flavin mononucleotide, no ligand
[4] = ligand present: flavin mononucleotide, designed as: ON switch for flavin mononucleotide

Sequence | apparent Kd [1] [nM] | apparent Kd [2] [nM] | apparent Kd [3] [nM] | apparent Kd [4] [nM]
GUGACUUAUAGAGGAUAUUGACAUGAGGAUCACCCAUGUAUUUGGGAGUGUUCACUGAAUUCUUACGAGAAGGCUAUAAGACAC | 229 | 224 | – | –
AAAAAAAAAAGUCAGGAUAUACAAAUUUUUACAUGAGGAUCACCCAUGUUAAGGAAAAAAAAAAAGUAGAAGGGACAAAAAAAAAA | – | – | 27.3 | 17.6
UUGAAUCGAAACAUGAGGAUCACCCAUGUGUCGUAAUUGACAUAGGAUAUGUAUAUACUUUUAUAAUAGAAGGAUGACGAUACU | – | – | 9.09 | 7.94
AUAAAACAUGAGGAUCACCCAUGUAGACAUAUGGGAGGAUAUACUAGAUCGAAAGAUCUAGUAGAAGGCCUUUAUG | – | – | 44.2 | 20.8
UGCAUGCUAGGAUAUACGAAACAUUAGGGUUCGUCGUAUGAACAUGAGGAUCACCCAUGUAGAAGGAGCGUGCU | 18.4 | 34.3 | – | –
UAGUAGAUCCGAGGAUAUACAAUCCGGAAACGGUACAUGAGGAUCACCCAUGUAGAAGGCGGAUCUACAGGUACUAAAGUACCU | 5.12 | 7.93 | – | –
AUACUAAAUGAAGGAUAUCUAAGCAUACACCUGAGAGAAGGUCAUUUUUACAUGAGGAUCACCCAUGUUGUGGUUAAUGGGUUA | 290 | 374 | – | –
ACCUUACAUGAGGAUCACCCAUGUCAGGAUAUCUCGGGCGGCUGGAGACCAGCCGCCCAGAGAAGGGACGAGGA | 14.4 | 15.6 | – | –
UUAAUUCGAAACAUGAGGAUCACCCAUGUGUUGUGGUUAAUAUAGGAUAUGUGUAUACUUUUAUGACAGAAGGAUGAUGGUACU | – | – | 14.2 | 11.8
UUGGUAUUCGUAGGAUAUCUGUCGCCACCGUGUGGAGAAGGACGAACAUGAGGAUCACCCAUGUAUCAUGGUGUGGGCUUUGUU | 504 | 470 | – | –
UCGAGUCAUGAGAAGGACUGAUGUUACAUGAGGAUCACCCAUGUCAUGGGUAGGAUAUCAUUGACACGGCCGUACCUCUCUUAC | – | – | 355 | 78.2
GCGUGGAUAGCAGGAUAUAUGUUUCCUACAUGAGGAUCACCCAUGUAGGUGAUCAGCCGAGAAAAGUAGAAGGGCUAUCCAUGC | – | – | 16 | 13.4
AGCUACGUUUCGUAGCAGCUAGGUGAGGAUAUUCAAUUUUUCACAUGAGGAUCACCCAUGUAUGUGAAGAAGGCGCCUAGAAAC | – | – | 10.8 | 5.07
CGCUACAGCCAGAAGGACAUGAGGAUCACCCAUGUAGGAUAUGGGAGACGCAGUCCCGUGUAGAGAAACUACGCUACUGUAGCG | – | – | 430 | 183
UGUCGGAGCAGAGGAUAUACAUGAGGAUCACCCAUGUAAUAAAGUGAAGCCUGGAAACGGGCAAUGUAGAAGGCUGCUCCGACA | 11.3 | 87.8 | – | –
UUUUUUGUACAAGGAUAUCUAUUAUAUUCACGUCCUACAUGAGGAUCACCCAUGUUAUAUAUUUUAGAGAAGGUGUAUUGUCUG | – | – | 31.7 | 35.5
AUCAGCUCGUCAGGAUAUACGUCACUGCGCCAGCAGUGUGGUAAGAUCACAUGAGGAUCACCCAUGUAGAAGGGACGAGCUGAU | 15 | 242 | – | –
GACUGACGAGGAUAUACAUGAGGAUCACCCAUGUAAGAUCAGCGACUUCGGUCGCAAUGUAGAAGGCGUCAGUC | 28.2 | 326 | – | –
UUUACAUGAGGAUCACCCAUGUUAAAAUAAUUAAUUAUAAGUGAGGAUAUAUAAAUUAUAAAAUUGUAGAAGGCACUGGGUAUC | – | – | 47.9 | 44.5
CUCGUGUAAGGAUAUAUUGCAAUGACGAAAUUUGCCCUGAGAUAGAAGGUACAUGAGGAUCACCCAUGUGUCGG | 45.5 | 92.2 | – | –
CUUGUUUAUGUGAGGAUAUACUGUUAGUAAUGUUUGUAGAAGGUACAUGAGGAUCACCCAUGUUUAUUUAUAUU | 19.2 | 18 | – | –

Sequence | apparent Kd [1] [nM] | apparent Kd [2] [nM] | apparent Kd [3] [nM] | apparent Kd [4] [nM]
UAAUCGUUGCAGAAGGUUAUUAUUUUAUCGUGUCUCUUAACAUGAGGAUCACCCAUGUUUUUGAUGAAGGAUAUGCAACGGUAG | 7.54 | 7.09 | – | –
UAUAUAUAGUAAGGAUAUGUAUAUUUUUUAUAAACAGAAGGUACUGACAUGAGGAUCACCCAUGUUUUAGUGUGGGCAUGUAGA | 79.3 | 122 | – | –
AUCAGCUCGUCAGGAUAUACGUCACUGCGGCAGCAGUGUGGUAAGAUCACAUGAGGAUCACCCAUGUAGAAGGGACGAGCUGAU | 13.1 | 260 | – | –
CCUUCACAUGAGGAUCACCCAUGUCAGGAUAUCUCAGUGCAUCCACACGGACGCAUCAAGAGAAGGGACAAAAC | 46.4 | 53.6 | – | –
AGGAGAAAUGUAGGAUAUGGGCGGGUAUAUGGGCAAAGCGCAUAUACCCGCCCAGAAGGACAUGAGGAUCACCCAUGUUUCCCU | 12.2 | 13.3 | – | –
AUAGAAAGAUUAAUAUGAUUACAUGAGGAUCACCCAUGUAUAUAGGAUAUCGACGUCAAUGACGUCGAGAAGGAUAUACAUAAU | 27.6 | 90.4 | – | –
CUGAUUAUACAAGGAUAUCUUUUGUUGUUUCGACUUACAUGAGGAUCACCCAUGUUAAUAUUUUUAGAGAAGGUGUAUUUUCAG | – | – | 16.8 | 20.3
CUGACGUCAGGAUAUCUGAUGUCUAACUUCGGUUAGACAUCAGAGAAGGGACAUGAGGAUCACCCAUGUCAGAA | 25.5 | 20.8 | – | –
AAGUGGUUUAUAUAUAUAGAAAUCAGAAGGCGUGACAUGAGGAUCACCCAUGUGUUCAGUCAUGACGAGGAUAUGACUAAUUGU | 69.9 | 85.4 | – | –
AAAAAGUGAGGAUAUCGAAAAAAAAAAAAAAAAAAAAAAAACGAGAAGGCACAUGAGGAUCACCCAUGUAAAAA | 35.8 | 44.9 | – | –
CCUUUGAAGAUCCAAAAUUUCAACAUGAGGAUCACCCAUGUGCAGGAUAUCGUGCCAGUGAUGUACGAGAAGGGCAGACUCUGC | 176 | 177 | – | –
UUGAUGUCAUCAGGAUAUAGUAUUUAAGACAUAUCUUCUUUCUUACAUGAGGAUCACCCAUGUCGCUAGAAGGGAUGAAUGAUU | 18.7 | 15.4 | – | –
UUUCGGCUAGGAUAUCUGUGCUCGGACAUGAGGAUCACCCAUGUGCGUCAUCACGGAGCCGGAGAAGGAGCUCGUA | 15.8 | 20 | – | –
UAAAUUUUGUAAGGAUAUACACGAGAUUCAAGUGUAGAAGGUACUUACAUGAGGAUCACCCAUGUAUACAUGGAUCAUAGAUAU | – | – | 305 | 63.9
UCUUAUUGAGGAUAUACAUUAAUUUACAUGAGGAUCACCCAUGUUCUUCAAUGUAUAUAUGUAGAAGGCAGAAGAA | 18.5 | 42 | – | –
GCCAUGUCAGGAUAUAAGCUGUUGCCGAACGGUCAACACAAUUAGAAGGGACAUGAGGAUCACCCAUGUCCGAG | 18.5 | 20.3 | – | –
GGGUACAUCGGAGGAUAUCAUGUAAAUACAUGAGGAUCACCCAUGUCGAUGGAGACAUCGGAGAUUGAGAAGGCCGGUGUACCG | – | – | 165 | 9.9
GAGUGACAUGAGGAUCACCCAUGUGAGGAUAUCGGCCGGACCUUGUUAGCUUCCGCCGCGAGAAGGCACAUCGG | 71.8 | 157 | – | –
CACUCAGGCACAUGAGGAUCACCCAUGUCCCGGAAGCCGAGACAGGAUAUGUGCCUCGAAUGUGCACAGAAGGGUCUACUAUAU | – | – | 226 | 180
CUGCUGGAGCUUUGCUUUAGUCGUACAUGAGGAUCACCCAUGUAGGAUAUGGUGGGCUUUGCUUACUAGAAGGAUAGAGUGGUC | 49.9 | 36.3 | – | –
